This is an account of results in ChEMBL document CHEMBL1811848 (Bioorg Med Chem Lett, 2011).

The subject of data set [1] is Mus musculus. Briefly: Reduction in serum triglyceride level in Swiss albino mouse at 10 mg/kg, po administered for 6 days relative to control. It is filed as functional. Details: scale not given: the % may be the effect or the level left. The procedure, abridged:
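Male Swiss albino mice aged 6–8 weeks were given 10 mg/kg/day orally for 6 days. Serum triglyceride was expressed as % change versus vehicle controls, mean of n = 6.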

Data set [2] deals with Mus musculus. Kind of data set: Hypolipidemic activity in db/db mouse assessed as reduction in triglyceride level at 0.003 mg/kg, po. Also on record: scale not given: the % may be the effect or the level left. It counts as functional.
For data set [3], the species on record is Mus musculus. Kind of data set: Hypolipidemic activity in db/db mouse assessed as reduction in triglyceride level. It counts as functional.
Data set [4] has as its system Mus musculus. Briefly: Antihyperglycemic activity in db/db mouse assessed as reduction in plasma glucose level at 0.3 mg/kg, po. It is filed as functional. Details: scale not given: the % may be the effect or the level left.
The subject of data set [5] is Rattus norvegicus. Briefly: Toxicity in male Wistar rat assessed as brain to body weight ratio at 30 mg/kg, po measured after 28 days (reference value: 0.658 +/- 0.015). It counts as organism-based. Details: dose 30 mg/kg, route oral. As to conditions: in vivo, 672 h.
The subject of data set [6] is Rattus norvegicus. Briefly: Toxicity in male Wistar rat assessed as testes to body weight ratio at 30 mg/kg, po measured after 28 days (reference value: 1.075 +/- 0.106). It is filed as organism-based, Testis. Details: dose 30 mg/kg, route oral. The following applies: in vivo, 672 h.
Data set [7] deals with Rattus norvegicus. Briefly: Toxicity in female Wistar rat assessed as change in body weight at 30 mg/kg, po measured after 28 days relative to control. The following applies: in vivo, 672 h. It counts as organism-based. Details: dose 30 mg/kg, route oral. The procedure, abridged:
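Wistar rats received 3 or 30 mg/kg orally for 28 days. Body weight was recorded weekly, and the % change in body weight over the study is tabulated.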

In data set [8] the test system is Rattus norvegicus. Briefly: Toxicity in male Wistar rat assessed as hemoglobin level at 30 mg/kg, po measured after 28 days (reference value: 13.66 +/- 0.23 g/dl). As to conditions: in vivo, 672 h. It is filed as organism-based. Also on record: dose 30 mg/kg, route oral.
The subject of data set [9] is Rattus norvegicus. Briefly: Toxicity in male Wistar rat assessed as Glucose level at 3 mg/kg, po measured after 28 days (reference value: 70 +/- 3.49 mg/dl). It is filed as organism-based. Also on record: dose 3 mg/kg, route oral. As to conditions: in vivo, 672 h.
The subject of data set [10] is Rattus norvegicus. Briefly: Toxicity in male Wistar rat assessed as SGOT level at 3 mg/kg, po measured after 28 days (reference value: 135.14 +/- 6.89 U/L). Details: dose 3 mg/kg, route oral. The following applies: in vivo, 672 h. It is filed as organism-based.
Data set [11] has as its system Rattus norvegicus. Briefly: Toxicity in male Wistar rat assessed as albumin level at 3 mg/kg, po measured after 28 days (reference value: 3.66 +/- 0.10 g.dl). The following applies: in vivo, 672 h. Details: dose 3 mg/kg, route oral. It counts as organism-based.
The subject of data set [12] is Rattus norvegicus. Kind of data set: Toxicity in female Wistar rat assessed as glucose level at 30 mg/kg, po measured after 28 days (reference value: 69.94 +/- 2.30 mg/dl). It is filed as organism-based. Details: dose 30 mg/kg, route oral. As to conditions: in vivo, 672 h.
Data set [13] concerns Rattus norvegicus. Kind of data set: Toxicity in female Wistar rat assessed as creatinine level at 30 mg/kg, po measured after 28 days (reference value: 0.42 +/- 0.04 mg/dl). It is filed as organism-based. Also on record: dose 30 mg/kg, route oral. As to conditions: in vivo, 672 h.
Data set [14] has as its system Rattus norvegicus. Briefly: Toxicity in female Wistar rat assessed as SGOT level at 30 mg/kg, po measured after 28 days (reference value: 155.70 +/- 6.56 U/L). It is filed as organism-based. Details: dose 30 mg/kg, route oral. As to conditions: in vivo, 672 h.
Data set [15] deals with Rattus norvegicus. Kind of data set: Toxicity in female Wistar rat assessed as SGPT level at 30 mg/kg, po measured after 28 days (reference value: 30.44 +/- 1.59 U/L). It counts as organism-based. As to conditions: in vivo, 672 h. Details: dose 30 mg/kg, route oral.
In data set [16] the test system is Rattus norvegicus. Briefly: Toxicity in female Wistar rat assessed as ALP level at 30 mg/kg, po measured after 28 days (reference value: 172.38 +/- 7.18 U/L). The following applies: in vivo, 672 h.

With `CCO[C@@H](Cc1ccc(OCCc2nc(-c3ccc(C)s3)oc2C)cc1)C(=O)O`, the Activity with Mus musculus [1] turned out to be 88%; in the data set with Mus musculus [2] it was 7.2%; in the data set on Mus musculus [4], 58.2%; in the data set with Rattus norvegicus [7], 21.71%; with Rattus norvegicus [8], 12.46 g/dL; in the data set with Rattus norvegicus [9], 75.74 mg/dL. For the same molecule, the Activity in the data set on Rattus norvegicus [10] worked out at 193.51 U/L; with Rattus norvegicus [11], 3.91 g/dL; in the data set with Rattus norvegicus [12], 91.79 mg/dL; in the data set on Rattus norvegicus [13], 0.41 mg/dL; with Rattus norvegicus [14], 224 U/L; in the data set with Rattus norvegicus [15], 35.21 U/L. Further, the Activity in the data set with Rattus norvegicus [16] is on record as 248.38 U/L. Also, in the data set listed under Mus musculus [3], the ED50 worked out at 0.0188 mg/kg. In addition, the figures for the Ratio with Rattus norvegicus [5] and with Rattus norvegicus [6] were 0.757 and 1.356, respectively.
